≈ marks a conversion by molar mass, not a printed value. Calls of active or inactive are those of the source.

For series [1], the system named is NCI-H358. Put plainly: Induction of apoptosis in p53 null, […] human NCI-H358 cells assessed as fragmented nuclei/distrupted cell membrane at 1 to 10 uM by DAPI staining-based flow cytometry. The note with it: TDE = time-dependent effect.
A short description of series [2]: Efflux ratio of permeability across basolateral to apical side over apical to basolateral side in human Caco2 cells. Format: ADME, cell-based. The settings on record: Caco-2.
Series [3] has as its system NCI-H358. Put plainly: Cell cycle arrest in human NCI-H358 cells assessed as accumulation of cells at S phase at IC50 concentration after 18 hrs by flow cytometry in presence of […] uM hydroxyurea for 18 hrs (reference value: 12%). Format: functional.
The nature of series [4]: Cmax in BALB/c mouse at 1 mg/kg, iv. Format: ADME, organism-based. Further details: dose 1 mg/kg, route intravenous. The settings on record: in vivo. The method, boiled down: (§1)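 BALB/c mice given a single dose of 1.0 mg/kg IV or 10 mg/kg orally; plasma concentration followed over time and pharmacokinetic parameters derived from the time-concentration profile.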
The target in another series is Tubulin (Homo sapiens) (UniProt P68371+Q9H4B7+P0DPH7+P68366+Q13509+Q71U36+P04350+Q3ZCM7+P07437+P68363+Q9BQE3+Q6PEY2+Q13885+Q9BVA1+Q9BUF5). Put plainly: Inhibition of tubulin (unknown origin) polymerization assessed as decrease in Vmax measured by spectrophotometry. The series is classed as protein-complex assay. The method in brief:
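Purified tubulin polymerisation followed as absorbance increase over about 4000 s. Vmax (mOD/min) is taken as the read-out, with final polymer mass also noted. Compound is tested at 2.5, 5, 10 and 25 µM alongside untreated control, paclitaxel 10 µM (enhancer) and nocodazole 10 µM (inhibitor). Curves are the average of three independent experiments.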

A short description of series [5]: Cell cycle arrest in mouse BNL-CL2 cells assessed as accumulation of cells at subG1 phase at IC50 concentration after 48 hrs by flow cytometry (reference value: 0%). The series is classed as functional. The method in brief:
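Normal (BNL CL2) and SV40 large T-antigen transformed (BNL SV A.8) mouse embryonic hepatic cells were treated at IC50 or IC70 concentration for 48 h. Analysis was by FACS, with apoptosis taken as % cells in the sub-G1 peak. Untreated cells served as control.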
(In general: A flow cytometer gives signals particle by particle.)

Another series relates to A549. Put plainly: Induction of apoptosis in p53+, pRb+ human A549 cells assessed as fragmented nuclei/distrupted cell membrane after 24 hrs by DAPI staining-based flow cytometry. Format: functional.
Another series has as its system Mus musculus. As to the kind of experiment: Toxicity in human HCT116 cells xenografted in SCID mouse assessed as change in body weight at 100 mg/kg, ip relative to untreated control. The arrangement: dose 100 mg/kg, route intraperitoneal. The note with it: in vivo. The series is classed as organism-based, HCT-116. The method, boiled down:
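SCID male mice, 18-25 g, 6-8 weeks old, received 6.6 × 10^6 HCT-116 cells subcutaneously on the dorsal side. Randomized into groups of 7 at 4-6 mm tumors (about 5 days), then dosed intraperitoneally for 9 consecutive days. Tumor size recorded every 2-5 days, weight = L×W²×0.5; %GI = 100 − %T/C. Body weight taken daily relative to start; Student t-test.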
In general terms: A xenograft is tissue or cells of one species grown in another, often human tumour cells in immunodeficient mice.

The next series deals with MiaPaCa. Put plainly: Induction in Cdk1 level in p53His273 mutant, pRb+ human MiaPaCa cells at IC50 concentration after 48 hrs by Western blot analysis. Format: functional. A general note: A western blot detects proteins with antibodies after separation by electrophoresis.
The subject of a further series is NCI-H460. Put plainly: Induction of apoptosis in p53+, pRb+ human NCI-H460 cells assessed as fragmented nuclei/distrupted cell membrane after 24 hrs by DAPI staining-based flow cytometry. The series is classed as functional.
For another series, the system named is NCI-H1299. As to the kind of experiment: Growth inhibition of p53 null, pRb+ human NCI-H1299 cells after 48 hrs by MTT assay. Format: functional, cell-based. The note with it: NCI-H1299, 48 h. The method, boiled down:
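MTT cell proliferation assay. IC50 (µM) was defined as the concentration giving 50% inhibition of cell growth.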

Series [6] is described as follows: Volume of distribution at steady state in BALB/c mouse at 1 mg/kg, iv. The series is classed as ADME, organism-based. Further details: dose 1 mg/kg, route intravenous. The settings on record: in vivo, read-out: Vdss. The method, boiled down: as §1
Series [7] is described as follows: Solubility in water. The series is classed as physicochemical.

The term efflux ratio denotes the permeability from basolateral to apical divided by that in the opposite direction, in the common usage. As usually defined, the Cmax is the maximum level reached in the sampled fluid or tissue. As usually defined, the IC50 is the concentration at which inhibition is half-maximal. Read a low IC50 as inhibition by little substance. A word on the solubility: it is the concentration that dissolves in the medium under given conditions. As to `CN(CCc1c[nH]c2ccccc12)C(=O)c1ccc(-c2ccccc2)cc1`, the Activity entry with NCI-H358 [1] was “tde”; in the series with NCI-H358 [3] it was 10%; in series [5], 2%; with A549, “Dose-dependent effect”; in the series with Mus musculus, “<= 10%”; in the series with NCI-H460 it was “Dose-dependent effect”. Further, the efflux ratio in series [2] worked out at 1.1. The molecule also showed a Cmax in series [4] of 371 ng/mL. On Tubulin (Homo sapiens), the inhibition result is “Dose-dependent effect”. For the same molecule, the result with MiaPaCa was Active. The molecule further came in with an IC50 in the series on NCI-H1299 of 2500 nM. Besides, the Vd in series [6] came out at 1.76 L/kg. Besides, in [7], the concentration in solution (solubility) came to 80 µg/mL (≈ 226 µM).

The record behind these values is ChEMBL document CHEMBL3351368, “Biphenyl-4-carboxylic acid [2-(1H-indol-3-yl)-ethyl]-methylamide (CA224), a nonplanar analogue of fascaplysin, inhibits Cdk4 and tubulin polymerization: evaluation of in vitro and in vivo anticancer activity” (J Med Chem, 2014).
